Screening results deposited in PubChem by several laboratories.
HCT116 PTEN-null = growth suppressors of cells with PTEN tumor suppressor deletion | HCT116 PTEN-null viability, CellTiter-Glo, 60 h; active compounds read low | viability, % at 10 µM | hit rate 1.2% among 140,000 | AID 827;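 active = viability at or below a set limit, 4 SD under the median of all tested compounds, cut at about 3.7% in these data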;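 also: PTEN knockout HCT116 line with beta catenin targeted HCT116 as companion control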
bCat KO growth = beta-catenin-lacking colon tumor cell growth suppression. viability, % at 10 µM. hit rate 1.5% among 140,000. AID 818. HCT116 beta-catenin knockout viability, CellTiter-Glo, 60 h; active compounds read low;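 active = viability at or under a set limit, the compound median less 4 SD, cut at about 6% in these data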;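 also: 0% = Hyamine 1622 control at 20 µM and 100% = untreated cell control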
TNAP inh noacc = inhibitors of human TNAP without phosphate acceptor. purified TNAP, CDP-star luminescence, 30 min. inhibition, % at 20 µM. P05186. hit rate 0.26% among 200,000. AID 1012;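 active = tissue-nonspecific alkaline phosphatase inhibition above about 50% at 20 µM in the single-dose screen, limit read from the data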;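 also: 0% = DMSO negative control and 100% = EDTA positive control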
Target sequence (P05186 whole entry, looked up): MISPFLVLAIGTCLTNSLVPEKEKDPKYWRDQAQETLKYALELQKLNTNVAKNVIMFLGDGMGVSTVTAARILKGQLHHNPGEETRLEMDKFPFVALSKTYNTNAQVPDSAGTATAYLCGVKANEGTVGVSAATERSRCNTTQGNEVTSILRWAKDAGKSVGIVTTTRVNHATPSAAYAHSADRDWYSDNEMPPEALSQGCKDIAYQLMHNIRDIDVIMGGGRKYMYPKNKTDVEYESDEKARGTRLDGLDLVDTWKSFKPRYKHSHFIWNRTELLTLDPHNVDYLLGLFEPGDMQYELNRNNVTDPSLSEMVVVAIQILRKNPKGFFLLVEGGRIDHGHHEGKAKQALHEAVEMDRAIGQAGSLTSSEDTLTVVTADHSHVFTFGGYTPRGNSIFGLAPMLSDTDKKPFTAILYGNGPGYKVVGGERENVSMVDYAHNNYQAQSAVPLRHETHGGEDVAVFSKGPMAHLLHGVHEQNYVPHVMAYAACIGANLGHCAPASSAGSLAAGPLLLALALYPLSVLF
TNAP inh hiacc = inhibitors of human TNAP at high phosphate acceptor concentration; P05186; purified TNAP, CDP-star luminescence, 1 M DEA; inhibition, % at 20 µM; hit rate 0.03% among 200,000; AID 1135;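 active = over 50% inhibition of tissue-nonspecific alkaline phosphatase at 20 µM in the single-dose screen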;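 also: plate controls were DMSO wells for no effect and EDTA-quenched wells as full inhibition for full effect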
TNAP act hi DEA = activators of human TNAP at high phosphate acceptor concentration. purified TNAP, CDP-star luminescence, 1 M DEA, 30 min; active compounds read high; 0 = EDTA background, 1 = DMSO-only activity. P05186. 200,000 tested, under 10 active. activation factor at 20 µM. AID 1136;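 active = activation factor at least 2 at 20 µM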
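Assay system: human TNAP; Input: enzyme diluted 1/800 final; Reagent: CDP-star luminogenic substrate at 100 µM final; Timing: 30 min, room temperature; Signal: luminescence; Evaluation: TNAP activation factor scaled between EDTA and DMSO control wells.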
L major viab = Leishmania major promastigote growth inhibition | Leishmania major promastigotes, resazurin fluorescence viability | inhibition, % at 10 µM | hit rate 9% among 200,000 | AID 1063; in the data active = inhibition above about 50%;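 also: promastigotes grown with compound for 44 hours at 28 °C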
Numbers without * were called inactive; . = not tested or not shown. Rows were chosen to be rich in hits. Some 9.6% of all compounds tested hit in one or more screens of this group.

SMILES | HCT116 PTEN-null | bCat KO growth | TNAP inh noacc | TNAP inh hiacc | TNAP act hi DEA | L major viab
CCN1CCN(C(=O)C2(NC(=O)Nc3ccccc3Cl)CCCCC2)CC1 | 93 | 93 | -11 | 3 | 1 | 55*
O=C(Nc1nc2ccccc2n1Cc1ccccc1)c1ccco1 | 25 | 33 | 0 | 1 | 1 | 73*
O=C(CCCC(=O)OCC(Cl)=C(Cl)Cl)Nc1ccc(F)cc1 | 92 | 94 | -17 | 4 | 1 | -9
O=C(CCl)Nc1cc(S(=O)(=O)N2CCCCCC2)ccc1Cl | 10 | 6 | -20 | -4 | 1 | 99*
Cc1ccc(C)c(NC(=O)COC(=O)CC2c3ccccc3CCN2S(=O)(=O)c2ccc(F)cc2)c1 (stereo unspecified) | 79 | 83 | -29 | -10 | 1.1 | 11
CN1CCN(CC(=O)Nc2nnc(-c3cccs3)s2)CC1 | 93 | 91 | -13 | -8 | 1.1 | -5
CCc1ccc2nc3nc(C)cc(C)c3c(N)c2c1 | 3.2* | 4.0* | -5 | -8 | 1.1 | 101*
NC(=O)CC[C@H](NC(=O)c1ccc(F)cc1)C(=O)OCC(=O)Nc1ccc(N2CCOCC2)cc1 | 96 | 94 | -4 | -1 | 1 | -6
COc1ccc(OC)c(Cc2nnc(CCC(=O)N3CCCCC3c3nccs3)o2)c1 (stereo unspecified) | . | . | -1 | -1 | 1 | -6
Cc1cc(C)c(NC(=O)c2sc3nc(C)[nH]c(=O)c3c2C)c(C)c1 | . | . | -8 | 2 | 1 | -8
CCC(c1nnnn1CS(=O)(=O)c1ccc(C)cc1)N1CCN(c2nc3ccccc3s2)CC1 (stereo unspecified) | 54 | 48 | -5 | -4 | 1 | 98*
CC(/C=C/c1cccc([N+](=O)[O-])c1)=N/NC(=O)c1cccnc1 | 19 | 16 | -119 | 1 | 1 | 96*
Cc1nnc(SCC(=O)N2CCCC2)n(N)c1=O | . | . | -8 | 1 | 1 | -7
CN(c1ccccc1)S(=O)(=O)c1cc(C(=O)OCC(N)=O)ccc1Cl | . | . | -11 | -4 | 1 | 3
CCc1cc2c(=O)c(-c3cnn(-c4ccccc4)c3)c(C)oc2cc1OCC(=O)Nc1ccc(F)c(F)c1 | 17 | 35 | -3 | -7 | 1.1 | 53*
CCn1ccnc1CN1CCc2c([nH]c3ccccc23)C1CC(C)C (stereo unspecified) | . | . | -2 | -2 | 1 | 43
O=S(=O)(NC1c2cccc3cccc(c23)C1Sc1ncccn1)c1ccc(Cl)cc1 (stereo unspecified) | 52 | 63 | 13 | -5 | 1 | 83*
Cc1ccc(-n2c(C)c3c(C)nnc(C)c3c2C)cc1C | 8 | 4.0* | -18 | -1 | 1 | 49
O=C(Nc1nc(-c2ccc(S(=O)(=O)N3CCCC3)cc2)cs1)C1COc2ccccc2O1 (stereo unspecified) | 59 | 65 | -1 | 3 | 1 | 84*
O=C(O)CC(NC(=O)CCC1CCCCC1)c1cc([N+](=O)[O-])ccc1Cl (stereo unspecified) | . | . | -14 | -3 | 1 | -4
O=C(Cn1c(C(=O)N2CCN(C3CCCC3)CC2)cc2sccc21)c1ccccc1 | 71 | 75 | -3 | -8 | 1.1 | 93*
CCc1nnc(NS(=O)(=O)c2ccc(Nc3ccc4nonc4c3[N+](=O)[O-])cc2)s1 | . | . | 6 | 8 | 0.9 | -3
COc1ccc(C(=O)C(C)N(C(=O)c2ccc(Cl)cc2Cl)N2C(=O)C3C4C=CC(C4)C3C2=O)cc1 (stereo unspecified) | 87 | 80 | -6 | -4 | 1 | 90*
CC1CCC(C(=O)c2c(O)c3ccccc3oc2=O)CC1 (stereo unspecified) | 71 | 55 | -14 | -4 | 1 | 99*
CCOC(=O)C1(Cc2cccc(OC)c2)CCN(Cc2ccc3c(c2)OCCO3)CC1 | . | . | -8 | -9 | 1.1 | 95*
SMILES | HCT116 PTEN-null | bCat KO growth | TNAP inh noacc | TNAP inh hiacc | TNAP act hi DEA | L major viab
O=C(c1ccccc1)C1CN(Cc2ccccc2)CCC1(O)c1ccccc1 (stereo unspecified) | . | . | -9 | -6 | 1.1 | 62*
COCCCNC(=S)NC(=O)c1ccc(C)cc1 | 89 | 89 | -3 | -1 | 1 | -7
COc1cc(OC)cc(C(=O)Nn2c(C)nc3ccccc3c2=O)c1 | 99 | 106 | -9 | -2 | 1 | -2
CCC(CC)C(=O)N1CCCC(c2nc(-c3cccs3)no2)C1 (stereo unspecified) | 93 | 93 | -11 | -3 | 1 | -8
CCc1oc2ccccc2c1C(=O)CCN1CCCCC1 | 90 | 87 | -3 | -2 | 1 | 74*
O=c1c(-c2cnn(-c3ccccc3)c2)coc2cc(O)ccc12 | . | . | -2 | 5 | 0.9 | 96*
Cn1cc(C(=O)N/N=C/c2c(O)ccc3ccccc23)ccc1=O | . | . | -114 | 5 | 0.9 | 99*
COc1ccc(CCNC(=O)Cn2c([N+](=O)[O-])cnc2C)cc1OC | . | . | -6 | -4 | 1 | -4
O=C(C1=C[C@@H](c2ccc(Br)cc2)C[C@@H](OCc2ccc(CO)cc2)O1)N1CCN(Cc2ccccc2)CC1 | . | . | -6 | -8 | 1.1 | 12
CCn1c(N2CCN(C(=S)NCCc3ccccc3)CC2)nc2ccccc21 | 85 | 86 | -10 | 0 | 1 | 13
O=S(=O)(Nc1nc2ccccc2nc1N1CCN(c2ccccn2)CC1)c1ccc(Cl)cc1 | 88 | 96 | -2 | 3 | 1 | 66*
Cc1ccc(Sc2ccc(NC(=O)CCl)cc2)cc1C | 26 | 19 | 0 | 0 | 1 | 100*
COc1cc(NC(=O)CSc2nc3ccccc3n2-c2ccccc2)c(C)cc1[N+](=O)[O-] | 80 | 83 | -3 | -4 | 1 | 55*
O=C(NCc1ccccc1)c1ccc(C2SCC(=O)N2Cc2ccccc2)cc1 (stereo unspecified) | 88 | 87 | -3 | 0 | 1 | 97*
CCCS(=O)(=O)c1nc(S(=O)(=O)c2ccc(C)cc2)c(N2CCc3ccccc3C2)s1 | 69 | 60 | -2 | 1 | 1 | 61*
Fc1ccc(/C=C\c2nccc3c2[nH]c2ccccc23)cc1 | . | . | -13 | -5 | 1.1 | 32
COc1ccc(C2C(C#N)=C(/N=C/N3CCN(C)CC3)OC3=C2C(=O)CC(C)(C)C3)cc1 (stereo unspecified) | 102 | 97 | -10 | -10 | 1.1 | 100*
O=C(Nc1ccc2c(c1)CCC2)c1cccc(F)c1 | 59 | 73 | -3 | 1 | 1 | 83*
CCOC(=O)C1=C(O)/C(=C\c2cc(C)n(-c3ccccc3F)c2C)N=C1C | . | . | -3 | 0 | 1 | 36
Cc1oc2cc(OCc3cnn(-c4ccccc4)c3)ccc2c(=O)c1Oc1ccccc1F | 96 | 82 | -11 | 0 | 1 | 5
CN(C)CCCOc1cccc(Cl)c1 | 102 | 94 | -7 | 2 | 1 | -1
COC(=O)c1ccc(-n2c(C)cc(C(=O)COC(=O)CNS(=O)(=O)c3ccc(C)cc3)c2C)cc1 | 92 | 98 | 18 | -3 | 1 | -8
